According to ChEMBL document CHEMBL1126943, “N-substituted dibenzoxazepines as analgesic PGE2 antagonists” (J Med Chem, 1993):
Where “and” joins values, the source holds several entries; their conditions need not be identical. Identical values can stand only once. Calls of active or inactive are those of the source. The calls are words filed in the database; no cut-off is given here.

Key:
Cavia porcellus [1] = organism: Cavia porcellus; assay: Antinociceptive activity against PGE-2 in guinea pig ileum at 3 uM; inactive; type: functional, organism-based
Mus musculus [2] = assay: Antinociception at dosage of 30 mg/kg administered in 10 mice.; type: functional
How it was run: (§1)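 Male albino CD-1 mice, 20–30 g, were given test compound sc or ig (0.1 mL/10 g) at 30 mg/kg. After 25 min they received 0.025% (w/v) phenylbenzoquinone ip. Writhes were counted for 10 min, starting 5 min later. A mouse counted as protected if its writhes were ≤ half the median of that day's saline group. The result is the number of mice protected.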

Mus musculus [3] = assay: Compound was evaluated for antinociception at dosage of 30 mg/kg administered in 9 mice; type: functional; how it was run: as §1
Cavia porcellus [4] = organism: Cavia porcellus; assay: Antinociceptive activity against PGE-2 in guinea pig ileum at 3 uM; type: functional; settings: read-out: pA2 (converted)
How it was run: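 Ileum segments (2 cm) from male Hartley guinea pigs were held in modified Tyrode with atropine (0.14 μM) and pyrilamine (2.5 μM), at 37 °C under 95% O2/5% CO2 and 1 g tension. PGE2 concentration–response curves (2 min per dose) were run without and then with test compound. pA2 was calculated from the dose ratio at 3 μM compound.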

Mus musculus [5] = assay: Effective dose required for writhing response in mouse […] on ig administration; type: functional; settings: po
How it was run: (§2)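 In the mouse phenylbenzoquinone writhing test, male CD-1 mice (20–30 g) were dosed ig or sc. After 25 min, 0.025% phenylbenzoquinone was given ip, and writhes were counted over 10 min beginning 5 min later. Protection meant ≤ half the saline median. The ED50 is the dose protecting 50% of mice, with 95% confidence limits from maximum likelihood.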

Mus musculus [6] = assay: Effective dose required for writhing response in mouse […] on sc administration; type: functional; how it was run: as §2

Cl.O=C(Cc1ccccn1)NNC(=O)N1Cc2ccccc2Oc2ccc(Cl)cc21
pA2 (Cavia porcellus [1]): inactive | No. of mice (Mus musculus [2]): 2

Cl.O=C(Cc1ccncc1)NNC(=O)N1Cc2ccccc2Oc2ccc(Cl)cc21
No. of mice (Mus musculus [2]): 1 | No. of mice (Mus musculus [3]): 3

Cl.O=C(CCCc1ccccn1)NNC(=O)N1Cc2ccccc2Oc2ccc(Cl)cc21
No. of mice (Mus musculus [2]; 30 mg/kg): 4 and 5

CC(=O)NNC(=O)N1Cc2ccccc2Oc2ccc(Cl)cc21
Kb (Cavia porcellus [4]): 3160 nM

Cl.O=C(/C=C/c1ccccn1)NNC(=O)N1Cc2ccccc2Oc2ccc(Cl)cc21
pA2 (Cavia porcellus [1]): inactive | No. of mice (Mus musculus [2]; 30 mg/kg): 1 and 2

O=C(/C=C/c1cccnc1)NNC(=O)N1Cc2ccccc2Oc2ccc(Cl)cc21
No. of mice (Mus musculus [2]; 30 mg/kg): 6 and 5

O=C(CCc1cc[n+]([O-])cc1)NNC(=O)N1Cc2ccccc2Oc2ccc(Cl)cc21
No. of mice (Mus musculus [2]): 5

Cl.O=C(/C=C/c1ccncc1)NNC(=O)N1Cc2ccccc2Oc2ccc(Cl)cc21
No. of mice (Mus musculus [2]; 30 mg/kg): 2 and 4

Cl.O=C(Cc1cccnc1)NNC(=O)N1Cc2ccccc2Oc2ccc(Cl)cc21
No. of mice (Mus musculus [2]; 30 mg/kg): 3 and 5

Cl.O=C(NNC(=O)C(F)(F)Cc1ccccn1)N1Cc2ccccc2Oc2ccc(Cl)cc21
ED50 (Mus musculus [5]): 9.7 mg/kg

Cl.O=C(NNC(=O)N1Cc2ccccc2Oc2ccc(Cl)cc21)c1ccncc1
pA2 (Cavia porcellus [1]): inactive | No. of mice (Mus musculus [2]; 30 mg/kg): 1 and 2

O=C(Cc1ccccc1)NNC(=O)N1Cc2ccccc2Oc2ccc(Cl)cc21
Kb (Cavia porcellus [4]): 1000 nM

CCCC(=O)NNC(=O)N1Cc2ccccc2Oc2ccc(Cl)cc21
Kb (Cavia porcellus [4]): 1000 nM

O=C(CCCCCl)NNC(=O)N1Cc2ccccc2Oc2ccc(Cl)cc21 [PINADOLINE]
Kb (Cavia porcellus [4]): 631 nM

CC(C)Cc1ccc(C(C)C(=O)O)cc1 (stereo not given) [IBUPROFEN]
ED50 (Mus musculus [5]): 4.8 mg/kg

O=C(CCc1cccc[n+]1[O-])NNC(=O)N1Cc2ccccc2Oc2ccc(Cl)cc21
No. of mice (Mus musculus [2]; 30 mg/kg): 1 and 3

O=C(CCCc1ccncc1)NNC(=O)N1Cc2ccccc2Oc2ccc(Cl)cc21
No. of mice (Mus musculus [2]): 6 | ED50 (Mus musculus [6]): 9.7 mg/kg

Cl.O=C(CCc1ccccn1)NNC(=O)N1Cc2ccccc2Oc2ccc(Cl)cc21
Kb (Cavia porcellus [4]): 398 nM | ED50 (Mus musculus [5]): 5.8 mg/kg | ED50 (Mus musculus [6]): 9.8 mg/kg

Cl.O=C(CCc1cccnc1)NNC(=O)N1Cc2ccccc2Oc2ccc(Cl)cc21
No. of mice (Mus musculus [2]; 30 mg/kg): 6 and 5

Cl.O=C(NNC(=O)N1Cc2ccccc2Oc2ccc(Cl)cc21)c1ccccn1
pA2 (Cavia porcellus [1]): inactive | No. of mice (Mus musculus [2]; 30 mg/kg): 3 and 2

Cl.O=C(NNC(=O)N1Cc2ccccc2Oc2ccc(Cl)cc21)c1cccnc1
pA2 (Cavia porcellus [1]): inactive | No. of mice (Mus musculus [2]; 30 mg/kg): 3 and 1

Cl.O=C(CCc1ccncc1)NNC(=O)N1Cc2ccccc2Oc2ccc(Cl)cc21
Kb (Cavia porcellus [4]): 316 nM | ED50 (Mus musculus [5]): 6.8 mg/kg | ED50 (Mus musculus [6]): 6.3 mg/kg

Cl.O=C(NNC(=O)C(F)(F)C(O)c1ccccn1)N1Cc2ccccc2Oc2ccc(Cl)cc21 (stereo not given)
Kb (Cavia porcellus [4]): 31.6 nM | ED50 (Mus musculus [5]): 9.1 mg/kg | ED50 (Mus musculus [6]): 7.1 mg/kg

Cl.O=C(NNC(=O)C(F)(F)C(O)c1ccncc1)N1Cc2ccccc2Oc2ccc(Cl)cc21 (stereo not given)
ED50 (Mus musculus [5]): 12.3 mg/kg | No. of mice (Mus musculus [2]): 5

CC(=O)Oc1ccccc1C(=O)O [ASPIRIN]
ED50 (Mus musculus [5]): 42.3 mg/kg

CCCCCC(=O)NNC(=O)N1Cc2ccccc2Oc2ccc(Cl)cc21
Kb (Cavia porcellus [4]): 251 nM
